Results as given in ChEMBL document CHEMBL1221310, “Discovery of potent HIV integrase inhibitors active against raltegravir resistant viruses” (Bioorg Med Chem Lett, 2010).

Legend:
[1] = tested on: Human immunodeficiency virus; test: Antiviral activity against wild type HIV assessed as inhibition of p24 antigen production after 48 hrs by cell based luciferase reporter gene assay; type: functional, organism-based; settings: Human immunodeficiency virus 1, 48 h
[2] = Inhibition of HIV integrase after 2 hrs by combined strand transfer assay; set-up: species or system Human immunodeficiency virus
Outline: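 Integrase (400 ng) was incubated 2 h at 37 °C with 30 nM pre-processed U5 LTR duplex substrate, one strand DIG-tagged and the other biotin-tagged. 3′-processing/strand-transfer products were captured on streptavidin plates and detected with anti-DIG-alkaline phosphatase and p-nitrophenyl phosphate.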

[3] = tested on: Human immunodeficiency virus; test: Antiviral activity against raltegravir-resistant HIV expressing integrase N155H/E92Q mutant infected in HEK293T cells after 48 hrs by luciferase reporter gene assay; type: functional, organism-based, HEK-293T
Outline: (§1)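 VSV-G-pseudotyped, env-deleted HIV-1 carrying luciferase in nef, made by cotransfecting 293T cells; integrase resistance mutations introduced by site-directed mutagenesis. 293T cells seeded 16 h before compound, preincubated with compound 4 h at 37 °C, then infected with virus giving about 10,000 luciferase light units without compound. Luciferase read 48 h post-infection.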

[4] = tested on: Human immunodeficiency virus; test: Antiviral activity against raltegravir-resistant HIV expressing integrase Q148H/G140S mutant infected in HEK293T cells after 48 hrs by luciferase reporter gene assay; type: functional, organism-based; settings: Human immunodeficiency virus 1, HEK-293T; outline: as §1
[5] = tested on: Human immunodeficiency virus; test: Antiviral activity against raltegravir-resistant HIV expressing integrase Q148H/G140S mutant infected in HEK293T cells after 48 hrs by luciferase reporter gene assay in presence of 10% FBS; type: functional, organism-based; settings: Human immunodeficiency virus 1, HEK-293T; outline: as §1
[6] = tested on: Human immunodeficiency virus; test: Antiviral activity against wild type HIV assessed as inhibition of p24 antigen production after 48 hrs by cell based luciferase reporter gene assay in presence of 50% normal human serum; type: functional, organism-based; settings: Human immunodeficiency virus 1, 48 h
[7] = Half life in microsomes; type: ADME, Microsome
[8] = tested on: Human immunodeficiency virus; test: Antiviral activity against wild type HIV assessed as inhibition of p24 antigen production after 48 hrs by cell based luciferase reporter gene assay in presence of 10% normal human serum; type: functional, organism-based; settings: Human immunodeficiency virus 1, 48 h
[9] = tested on: Human immunodeficiency virus; test: Antiviral activity against raltegravir-resistant HIV expressing integrase N155H/E92Q mutant infected in HEK293T cells after 48 hrs by luciferase reporter gene assay in presence of 10% FBS; type: functional, organism-based; settings: Human immunodeficiency virus 1, HEK-293T; outline: as §1
[10] = Human immunodeficiency virus 1, HEK-293T, 48 h, read-out: EC50

| Structure (SMILES) | EC50 [1] | IC50 ([2]; read-out: IC50) | EC50 [3, 10] | EC50 [4] | IC50 [2] | EC50 ([3]; hek-293t) | EC50 [5] | EC50 [6] | half-life [7] | EC50 [8] | EC50 [9] |
| --- | --- | --- | --- | --- | --- | --- | --- | --- | --- | --- | --- |
| O=c1c(O)c(-c2ncc(Cc3ccc(F)cc3)s2)nc2c(N3CCCS3(=O)=O)cc(N3CCOCC3)cn12 | 6.4 nM | 48 nM | 49.5 nM | 280 nM | – | – | – | – | – | – | – |
| O=c1c(O)c(-c2ncc(Cc3ccc(F)cc3)s2)nc2ccc(N3CCOCC3)cn12 | 32 nM | 20 nM | 74.5 nM | 3000 nM | – | – | – | – | – | – | – |
| O=c1c(O)c(-c2ncc(Cc3ccc(F)cc3)s2)nc2c(Br)cc(N3CCOCC3)cn12 | 14 nM | 42 nM | 19 nM | 2500 nM | – | – | – | – | – | – | – |
| COc1cc(N2CCOCC2)cn2c(=O)c(O)c(-c3ncc(Cc4ccc(F)cc4)s3)nc12 | 100 nM | – | – | 5900 nM | Not Active | Not Active | – | – | – | – | – |
| CC(=O)c1cc(N2CCOCC2)cn2c(=O)c(O)c(-c3ncc(Cc4ccc(F)cc4)s3)nc12 | 9.5 nM | 15 nM | – | 885 nM | – | Not Active | – | – | – | – | – |
| CC(O)c1cc(N2CCOCC2)cn2c(=O)c(O)c(-c3ncc(Cc4ccc(F)cc4)s3)nc12 (stereo not drawn) | 10.5 nM | – | – | 800 nM | Not Active | Not Active | – | – | – | – | – |
| CC(c1cc(N2CCOCC2)cn2c(=O)c(O)c(-c3ncc(Cc4ccc(F)cc4)s3)nc12)N1CCCCC1 (stereo not drawn) | 110 nM | – | – | 5500 nM | Not Active | Not Active | – | – | – | – | – |
| O=C(c1cc(N2CCOCC2)cn2c(=O)c(O)c(-c3ncc(Cc4ccc(F)cc4)s3)nc12)N1CCCC1 | 81 nM | 70 nM | 200 nM | 1180 nM | – | – | – | – | – | – | – |
| CN1CCN(c2cc(N3CCOCC3)cn3c(=O)c(O)c(-c4ncc(Cc5ccc(F)cc5)s4)nc23)S1(=O)=O | 8.5 nM | 38 nM | 18.5 nM | 112 nM | – | – | – | – | – | – | – |
| O=C1CCCN1c1cc(N2CCOCC2)cn2c(=O)c(O)c(-c3ncc(Cc4ccc(F)cc4)s3)nc12 | 21 nM | – | – | 335 nM | Not Active | Not Active | – | – | – | – | – |
| O=C1OCCN1c1cc(N2CCOCC2)cn2c(=O)c(O)c(-c3ncc(Cc4ccc(F)cc4)s3)nc12 | 7.1 nM | 26 nM | 25 nM | 108 nM | – | – | – | – | – | – | – |
| O=C1OCCCN1c1cc(N2CCOCC2)cn2c(=O)c(O)c(-c3ncc(Cc4ccc(F)cc4)s3)nc12 | 4.3 nM | – | 10.5 nM | 16.5 nM | Not Active | – | – | – | – | – | – |
| CN1CCN(c2cc(N3CCOCC3)cn3c(=O)c(O)c(-c4ncc(Cc5ccc(F)cc5)s4)nc23)C1=O | 24 nM | 47 nM | 10 nM | 71 nM | – | – | – | – | – | – | – |
| CN1CCCN(c2cc(N3CCOCC3)cn3c(=O)c(O)c(-c4ncc(Cc5ccc(F)cc5)s4)nc23)C1=O | 11.5 nM | – | 21.5 nM | 34 nM | Not Active | – | – | – | – | – | – |
| CC(C)N1CCN(c2cc(N3CCOCC3)cn3c(=O)c(O)c(-c4ncc(Cc5ccc(F)cc5)s4)nc23)C1=O | 7.5 nM | 19 nM | 9.7 nM | 18 nM | – | – | – | – | – | – | – |
| CC(C)N(C)C(=O)N(C)c1cc(N2CCOCC2)cn2c(=O)c(O)c(-c3ncc(Cc4ccc(F)cc4)s3)nc12 | 16.5 nM | – | – | 120 nM | Not Active | Not Active | – | – | – | – | – |
| CC(C)N(C)C(=O)Nc1cc(N2CCOCC2)cn2c(=O)c(O)c(-c3ncc(Cc4ccc(F)cc4)s3)nc12 | 22 nM | – | – | > 10000 nM | Not Active | Not Active | – | – | – | – | – |
| CN1CCN(c2cc(N(C)C)cn3c(=O)c(O)c(-c4ncc(Cc5ccc(F)cc5)s4)nc23)C1=O | 19.5 nM | 90 nM | 32.5 nM | 92.5 nM | – | – | – | – | – | – | – |
| CN1CCN(c2cc(CN3CCOCC3)cn3c(=O)c(O)c(-c4ncc(Cc5ccc(F)cc5)s4)nc23)C1=O | 3.5 nM | 25 nM | 14.5 nM | 243 nM | – | – | – | – | – | – | – |
| CC(NC1CC1)c1cc(N2CCN(C)C2=O)c2nc(-c3ncc(Cc4ccc(F)cc4)s3)c(O)c(=O)n2c1 (stereo not drawn) | 11.5 nM | – | – | 268 nM | Not Active | Not Active | – | – | – | – | – |
| CN1CCN(c2cc(N3CCNCC3=O)cn3c(=O)c(O)c(-c4ncc(Cc5ccc(F)cc5)s4)nc23)C1=O | 27 nM | – | – | 1100 nM | Not Active | Not Active | – | – | – | – | – |
| CC(C)N1CCN(c2cc(N3CCN(C)C3=O)c3nc(-c4ncc(Cc5ccc(F)cc5)s4)c(O)c(=O)n3c2)CC1 | 6.8 nM | 19 nM | 8.9 nM | 21 nM | – | – | – | – | – | – | – |
| O=C1CNCCN1c1cc(N2CCOCC2)cn2c(=O)c(O)c(-c3ncc(Cc4ccc(F)cc4)s3)nc12 | – | – | – | – | – | – | 34.5 nM | 6.1 nM | 52 min | 4 nM | 6.7 nM |
| CN1CCN(c2cc(N3CCCOC3=O)c3nc(-c4ncc(Cc5ccc(F)cc5)s4)c(O)c(=O)n3c2)CC1 | – | – | – | – | – | – | 29.5 nM | 6.6 nM | 67.8 min | 3.5 nM | 4.9 nM |
| CC1CN(C)CCN1c1cc(N2CCCOC2=O)c2nc(-c3ncc(Cc4ccc(F)cc4)s3)c(O)c(=O)n2c1 (stereo not drawn) | – | – | – | – | – | – | 40.5 nM | 5.5 nM | 18 min | 4.2 nM | 5.2 nM |
